# Assay results: ChEMBL document CHEMBL4028906, “Allosteric Inhibitors of SHP2 with Therapeutic Potential for Cancer Treatment” (J Med Chem, 2017)
# Activity calls are given as the source filed them. The calls are words filed in the database; no cut-off is given here.
# Tests used:
# [1] = target: Tyrosine-protein phosphatase non-receptor type 6 (Homo sapiens, UniProt P29350); test: Inhibition of SHP1 (unknown origin) expressed in Escherichia coli BL21(DE3) using DIFMUP as substrate preincubated for 20 mins followed by substrate addition measured after 20 mins by phosphatase assay
# Method in brief: (§1)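 Phosphatases purified from E. coli and run as for SHP2 E76A: 20 min room-temperature preincubation with compound in 0.1 M sodium acetate pH 5.0, then DIFMUP at each enzyme's Km, 20 min, fluorescence 358/455 nm. Eight 3-fold dilutions in duplicate; IC50 from at least three independent experiments.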
# [2] = target: Low molecular weight phosphotyrosine protein phosphatase (Homo sapiens, UniProt P24666); test: Inhibition of LMW-PTP (unknown origin) expressed in Escherichia coli BL21(DE3) using DIFMUP as substrate preincubated for 20 mins followed by substrate addition measured after 20 mins by phosphatase assay; method in brief: as §1
# Homo sapiens [3] = species: Homo sapiens; test: Selectivity ratio of IC50 for LMW-PTP (unknown origin) expressed in Escherichia coli BL21(DE3) to IC50 for SHP2 E76A mutant (unknown origin) expressed in Escherichia coli BL21(DE3)
# Method in brief: (§2)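 Ratio of IC50 values from one DIFMUP fluorescence assay (Ex/Em 358/455), room temperature, 0.1 M sodium acetate pH 5.0. His-tagged SHP2 E76A (1.5 nM) or counter-phosphatase purified from E. coli, preincubated 20 min with compound (eight 3-fold dilutions), then DIFMUP added for 20 min. DIFMUP was at Km for each counter-phosphatase. Duplicates; IC50 from at least three independent experiments.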
# Homo sapiens [4] = species: Homo sapiens; test: Selectivity ratio of IC50 for PTP1B (unknown origin) expressed in Escherichia coli BL21(DE3) to IC50 for SHP2 E76A mutant (unknown origin) expressed in Escherichia coli BL21(DE3); method in brief: as §2
# [5] = target: T1, Tyrosine-protein phosphatase non-receptor type 11 (Homo sapiens) (UniProt Q06124); test: Allosteric inhibition of SHP2 in human NCI-H661 cells assessed as downregulation of ERK1/2 activation at 10 uM after 60 mins by Western blot analysis; assay type: cell-based
# T1 sequence (whole entry): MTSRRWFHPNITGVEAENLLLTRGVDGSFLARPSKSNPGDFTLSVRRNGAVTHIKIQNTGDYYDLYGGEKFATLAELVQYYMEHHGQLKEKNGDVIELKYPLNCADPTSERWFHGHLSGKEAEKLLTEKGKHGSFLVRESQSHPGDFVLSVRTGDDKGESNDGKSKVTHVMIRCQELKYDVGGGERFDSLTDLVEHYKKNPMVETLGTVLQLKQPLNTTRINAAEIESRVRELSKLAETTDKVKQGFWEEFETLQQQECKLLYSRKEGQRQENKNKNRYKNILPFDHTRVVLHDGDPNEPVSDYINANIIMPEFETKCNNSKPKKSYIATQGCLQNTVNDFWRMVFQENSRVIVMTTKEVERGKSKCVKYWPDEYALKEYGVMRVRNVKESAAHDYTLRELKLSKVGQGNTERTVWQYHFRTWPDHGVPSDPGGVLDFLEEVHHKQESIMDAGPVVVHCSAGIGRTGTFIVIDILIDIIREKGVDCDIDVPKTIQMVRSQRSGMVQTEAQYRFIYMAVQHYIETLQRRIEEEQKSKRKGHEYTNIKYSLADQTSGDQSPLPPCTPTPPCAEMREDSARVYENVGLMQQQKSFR
# Method in brief: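 NCI-H661 cells given 10 µM inhibitor over a time course. Lysates immunoblotted for p-ERK1/2, ERK1/2, p-AKT and AKT. Repeated at least three times.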
# [6] = target: T1, Tyrosine-protein phosphatase non-receptor type 11 (Homo sapiens); test: Allosteric inhibition of SHP2 in human SF268 cells stably expressing Yap-Luc reporter assessed as reduction in YAP transcriptional activity after 12 hrs by Yap-luciferase reporter gene assay; assay type: cell-based
# [7] = target: T1, Tyrosine-protein phosphatase non-receptor type 11 (Homo sapiens); test: Allosteric inhibition of SHP2 in human SF268 cells assessed as downregulation of YAP-mediated CTGF gene expression ay 10 to 20 uM after 2 hrs by qRT-PCR analysis; assay type: cell-based
# Method in brief: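 SF268 cells exposed to DMSO, 10 μM or 20 μM inhibitor for 2 h. RNA extracted, reverse-transcribed, and CTGF, CYR61, ANKRD1 and YAP mRNA quantified by qPCR; mean±s.d., n=3.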
# MV4-11 [8] = test: Antitumor activity against human MV4-11 cells xenografted in BALB/c mouse assessed as tumor growth inhibition at 30 mg/kg administered qd via oral gavage measured twice weekly relative to control; assay type: functional; settings: MV4-11, po, read-out: TGI
# Method in brief: (§3)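 Female BALB/c nude mice given subcutaneous MV4;11 cells (5×10^6, in 50% phenol red-free matrigel in PBS). Once tumours reached about 230 mm³, mice were randomised to vehicle or oral gavage once daily (10 ml/kg). Tumour volume was measured by caliper in two dimensions twice a week, along with body weight. Data given as mean±sem, with significance assessed on day 14.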
# MV4-11 [9] = test: Antitumor activity against human MV4-11 cells xenografted in BALB/c mouse assessed as tumor growth inhibition at 10 mg/kg administered qd via oral gavage measured twice weekly relative to control; assay type: functional; settings: MV4-11, po, read-out: TGI; method in brief: as §3
# [10] = target: T1, Tyrosine-protein phosphatase non-receptor type 11 (Homo sapiens); test: Allosteric inhibition of SHP2 in human A549 cells harboring KRAS mutant assessed as upregulation of YAP Y357 phosphorylation at 5 and 10 uM after 2 hrs by Western blot analysis; assay type: cell-based
# [11] = target: T1, Tyrosine-protein phosphatase non-receptor type 11 (Homo sapiens); test: Allosteric inhibition of SHP2 in human A549 cells harboring KRAS mutant assessed downregulation on ERK1/2 phosphorylation at 5 and 10 uM after 2 hrs by Western blot analysis; assay type: cell-based
# K562 = test: Antiproliferative activity against human K562 cells at 3 to 6 uM after 2 days by CellTiter-Glo assay; assay type: functional, cell-based
# Method in brief: (§4)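 3000 cells/well in 96-well plates, grown overnight, then inhibitor at indicated concentrations for 2 days (48 h). Viability by CellTiter-Glo; mean±s.d., n=3.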
# NCI-H1838 = test: Antiproliferative activity against human NCI-H1838 cells at 3 to 6 uM after 2 days by CellTiter-Glo assay; assay type: functional, cell-based; method in brief: as §4
# MDA-MB-468 = test: Antiproliferative activity against human MDA-MB-468 cells at 3 to 6 uM after 2 days by CellTiter-Glo assay; assay type: functional, cell-based; method in brief: as §4
# KG-1a = test: Antiproliferative activity against human KG1a cells at 3 to 6 uM after 2 days by CellTiter-Glo assay; assay type: functional, cell-based; method in brief: as §4
# NCI-H661 = test: Antiproliferative activity against human NCI-H661 cells at 3 to 6 uM after 2 days by CellTiter-Glo assay; assay type: functional, cell-based; method in brief: as §4
# KOPN-8 = test: Antiproliferative activity against human KOPN8 cells at 3 to 6 uM after 2 days by CellTiter-Glo assay; assay type: functional, cell-based; method in brief: as §4
# MOLT-4 = test: Antiproliferative activity against human MOLT4 cells at 3 to 6 uM after 2 days by CellTiter-Glo assay; assay type: functional, cell-based; method in brief: as §4
# [12] = Half life in nu/nu mouse at 10 mg/kg, po measured up to 24 hrs postdose by LC/MS/MS analysis; assay type: ADME, organism-based; settings: in vivo
# Method in brief: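 Female nu/nu nude mice dosed IV via tail vein at 5 mg/kg or orally at 10 mg/kg. Blood sampled at 0.083, 0.25, 0.5, 1, 2, 4, 8 and 24 h post-dose (orbital sinus, terminal cardiac puncture; EDTA-2K). Plasma separated at 4 °C, precipitated with acetonitrile containing internal standard, quantified by LC/MS/MS.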
# Sequence of Tyrosine-protein phosphatase non-receptor type 6 (P29350 whole entry): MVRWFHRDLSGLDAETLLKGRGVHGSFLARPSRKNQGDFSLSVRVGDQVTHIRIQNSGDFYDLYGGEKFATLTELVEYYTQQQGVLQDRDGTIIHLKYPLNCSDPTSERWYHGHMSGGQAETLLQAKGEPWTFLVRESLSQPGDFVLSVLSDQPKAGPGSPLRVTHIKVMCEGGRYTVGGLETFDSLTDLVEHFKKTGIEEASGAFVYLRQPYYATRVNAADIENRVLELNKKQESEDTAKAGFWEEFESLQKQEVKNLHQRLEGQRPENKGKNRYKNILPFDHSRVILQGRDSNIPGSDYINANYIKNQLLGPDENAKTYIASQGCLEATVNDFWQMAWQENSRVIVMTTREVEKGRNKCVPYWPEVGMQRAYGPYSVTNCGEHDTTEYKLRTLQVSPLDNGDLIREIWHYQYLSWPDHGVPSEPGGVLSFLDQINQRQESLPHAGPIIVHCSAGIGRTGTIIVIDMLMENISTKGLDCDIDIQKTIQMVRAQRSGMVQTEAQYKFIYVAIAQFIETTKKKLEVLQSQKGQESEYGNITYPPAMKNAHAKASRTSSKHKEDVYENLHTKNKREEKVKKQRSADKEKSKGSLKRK
# Sequence of Low molecular weight phosphotyrosine protein phosphatase (P24666 whole entry): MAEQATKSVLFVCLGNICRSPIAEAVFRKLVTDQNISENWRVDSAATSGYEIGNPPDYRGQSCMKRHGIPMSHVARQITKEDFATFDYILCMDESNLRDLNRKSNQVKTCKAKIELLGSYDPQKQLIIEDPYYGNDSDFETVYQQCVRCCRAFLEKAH
compound,measurement,setting,value
CC1(N)CCN(c2nc(-c3ccc4cc(Br)ccc4c3)cs2)CC1,IC50,[1],34.6 µM
same,IC50,[2],> 100 µM
same,Ratio IC50,Homo sapiens [3],> 30
same,Ratio IC50,Homo sapiens [4],> 30
same,inhibition,[5],Active
same,inhibition,[6],Dose-dependent effect
same,inhibition,[7],Active
same,inhibition in vivo at 30 mg/kg,MV4-11 [8],56%
same,inhibition in vivo at 10 mg/kg,MV4-11 [9],44.6%
same,inhibition,[10],Active
same,inhibition,[11],inactive
same,Activity,K562,Active
same,Activity,NCI-H1838,Active
same,Activity,MDA-MB-468,Active
same,Activity,KG-1a,Active
same,Activity,NCI-H661,Active
same,Activity,KOPN-8,Active
same,Activity,MOLT-4,Active
same,half-life,[12],13.3 h
